The values that follow come from publication PMC11452527 (Nature Communications, 2024).

Like-named read-outs stand apart in the source and are kept apart here.

Data set [1] has as its target αIIbβ3. The settings on record: cited from earlier work.
For the next data set, the system named is platelets. The conditions noted are these: cited from earlier work.
The subject of another data set is human PRP. The data set is described as follows: Thrombin-induced clot retraction in platelet-rich plasma. Format: cell-based. The settings on record: read-out: IC50clot.
For data set [2], the target named is T1, αIIbβ3 (Homo sapiens, UniProt P05106+P08514). Nature of the data set: LIBS AP5 epitope exposure on platelet αIIbβ3. In kind it is cell-based. The settings on record: washed human platelets; tirofiban 0.17 μM, m-tirofiban 16 μM, Hr10 7.6 μM. In short, it runs like this:
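Washed platelets came from citrated blood of drug-free donors: PRP was spun with PGE1 (20 ng/ml final), washed in Ringer's citrate-dextrose, and resuspended in Tyrode's buffer (pH 7.4, 0.02% BSA, 1 mM Ca²⁺/Mg²⁺). Buffer or test compound was preincubated 20 min at RT without stirring, then ADP (20 µM) plus Alexa647-AP5 (10 µg/mL) was added for 30 min at RT. Samples were diluted, fixed in 2% paraformaldehyde, and read by flow-cytometric MFI. Mean + s.e., n = 4 donors.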

Data set [3] relates to C57BL/6J mice. The data set is described as follows: Tail vein bleeding model. The settings on record: at the dose that suppressed femoral VT. In kind it is in vivo, mouse.
Data set [4] is described as follows: Plasma protein binding by rapid equilibrium dialysis. In kind it is in vitro ADME. The settings on record: human, platelet-free human plasma.
Data set [5] has as its system C57BL/6J mice. Nature of the data set: Thrombin-induced femoral vein thrombosis model. In kind it is in vivo, mouse. The settings on record: bolus tirofiban 0.025 μg/g, m-tirofiban 0.3 μg/g.
A further data set deals with platelets in whole blood. Nature of the data set: ADP-induced platelet aggregation in 1:1 diluted whole blood. Format: cell-based. The conditions noted are these: Homo sapiens, read-out: IC50agg.
For data set [6], the target named is T1, αIIbβ3. The data set is described as follows: ODE model of inhibitor occupancy of αIIbβ3. The settings on record: ODEs Eq 16-22.

T1 sequence (P08514 32-887 limits assumed): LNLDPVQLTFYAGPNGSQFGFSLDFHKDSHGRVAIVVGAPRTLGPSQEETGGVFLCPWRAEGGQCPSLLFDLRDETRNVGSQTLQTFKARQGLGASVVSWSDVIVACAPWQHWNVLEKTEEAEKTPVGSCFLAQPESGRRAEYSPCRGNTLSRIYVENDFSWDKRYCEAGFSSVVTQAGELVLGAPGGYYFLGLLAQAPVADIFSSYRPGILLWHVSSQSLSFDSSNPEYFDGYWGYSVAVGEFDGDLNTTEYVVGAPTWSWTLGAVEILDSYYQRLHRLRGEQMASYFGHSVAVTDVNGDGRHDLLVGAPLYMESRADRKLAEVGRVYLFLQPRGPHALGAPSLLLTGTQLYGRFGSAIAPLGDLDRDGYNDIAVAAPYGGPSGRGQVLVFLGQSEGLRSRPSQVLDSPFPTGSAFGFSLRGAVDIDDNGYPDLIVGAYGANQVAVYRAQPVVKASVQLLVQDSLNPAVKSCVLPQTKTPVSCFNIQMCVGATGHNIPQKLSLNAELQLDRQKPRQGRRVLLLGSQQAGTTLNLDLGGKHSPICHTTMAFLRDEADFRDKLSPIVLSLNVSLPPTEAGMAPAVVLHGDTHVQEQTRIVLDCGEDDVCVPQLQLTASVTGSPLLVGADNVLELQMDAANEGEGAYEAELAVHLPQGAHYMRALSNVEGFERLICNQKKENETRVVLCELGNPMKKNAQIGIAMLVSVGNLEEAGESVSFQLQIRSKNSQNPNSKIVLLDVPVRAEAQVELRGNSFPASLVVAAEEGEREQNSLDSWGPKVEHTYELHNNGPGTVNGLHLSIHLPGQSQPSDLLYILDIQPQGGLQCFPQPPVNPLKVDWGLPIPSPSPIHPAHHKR
T1 sequence (P08514 891-1039 partner limits assumed): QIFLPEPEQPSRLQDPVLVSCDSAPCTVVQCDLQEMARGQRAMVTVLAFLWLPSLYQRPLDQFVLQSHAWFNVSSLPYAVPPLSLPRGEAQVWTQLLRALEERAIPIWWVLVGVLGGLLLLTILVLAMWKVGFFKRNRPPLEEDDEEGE
T1 sequence (P05106 27-788): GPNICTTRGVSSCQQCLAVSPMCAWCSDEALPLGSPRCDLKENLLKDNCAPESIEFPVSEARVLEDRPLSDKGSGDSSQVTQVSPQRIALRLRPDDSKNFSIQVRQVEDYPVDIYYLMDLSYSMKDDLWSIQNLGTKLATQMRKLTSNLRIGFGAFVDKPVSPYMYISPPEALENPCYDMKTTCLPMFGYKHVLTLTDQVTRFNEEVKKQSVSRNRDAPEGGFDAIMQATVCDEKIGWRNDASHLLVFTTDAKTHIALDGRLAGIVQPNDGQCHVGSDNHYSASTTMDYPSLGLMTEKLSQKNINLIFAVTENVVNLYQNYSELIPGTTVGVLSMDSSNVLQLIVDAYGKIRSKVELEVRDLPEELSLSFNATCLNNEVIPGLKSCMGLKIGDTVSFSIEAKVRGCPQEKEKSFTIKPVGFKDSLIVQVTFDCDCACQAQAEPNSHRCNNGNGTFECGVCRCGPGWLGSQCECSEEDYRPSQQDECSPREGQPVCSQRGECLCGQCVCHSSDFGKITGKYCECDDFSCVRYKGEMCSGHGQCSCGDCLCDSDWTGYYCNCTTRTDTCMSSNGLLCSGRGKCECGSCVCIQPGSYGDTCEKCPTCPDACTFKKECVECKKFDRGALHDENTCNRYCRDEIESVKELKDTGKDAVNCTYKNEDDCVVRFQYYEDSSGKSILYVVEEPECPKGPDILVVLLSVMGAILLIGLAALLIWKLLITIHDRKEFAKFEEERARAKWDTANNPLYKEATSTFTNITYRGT

Consider fibrinogen, for which the Kd (commonly the free concentration of one partner at which half of the binding sites on the other are occupied at equilibrium, for simple one-to-one binding) at αIIbβ3 [1] (read-out: Kd,F of fibrinogen to αIIbβ3, assumed in ODE model ref 58) was 143 nM.
`N=C(N)c1ccc(C(=O)N[C@@H](Cc2ccc([N+](=O)[O-])cc2)C(=O)N2CCc3nn(CC(=O)O)cc3C2)cc1` [UR-2922]: the IC50clot/IC50agg ratio with platelets is on record as 20.63. The Kd at αIIbβ3 [1] (read-out: mean Kd to αIIbβ3) is 0.3 nM.
As for `CCCCS(=O)(=O)N[C@@H](Cc1ccc(OCCCCC2CCNCC2)cc1)C(=O)O` [tirofiban], the IC50 in the data set on human PRP was 162 ± 61 nM; in the data set with platelets in whole blood it was 6 ± 0.58 nM. For the same molecule, the “AP5 epitope expression above that seen with ADP (or thrombin) alone” value at αIIbβ3 [2] is on record as “large increase”. Further, in the data set on C57BL/6J mice [3], the “bleeding time vs PBS” value is “prolonged bleeding time”. The “bleeding vs PBS” value in the data set on C57BL/6J mice [3] is recorded as “significant bleeding”. Besides, in data set [4], the free fraction (fraction unbound) (in general, the share of the substance not bound to proteins or other matrix) at 24 h, 2 µM was 0.413 ± 0.0303. Besides, the “total accumulation of fibrin vs untreated” value in the data set on C57BL/6J mice [5] is “significant only at a p-value of 0.0606”. The figures for the “concentration for 50% occupancy of αIIbβ3 (50% OCCL:T)” value on αIIbβ3 [6] (1:1 diluted whole blood) and at αIIbβ3 [6] (undiluted whole blood) were 26.5 nM and 38.0 nM, respectively. On αIIbβ3 [1] (read-out: Kd for pretreated (inactive) αIIbβ3), the Kd is 15 nM.
